Assay results taken from the RNAGym collection of RNA variant scans (doi:10.1002/anie.201605470).

B1: Osa-1-4 twister ribozyme (parent)
chain: CCGCCUAACACUGCCAAUGCCGGUCCCAAGCCCGGAUAAAAGUGGAGGGGGCGG

Variants of: B1
Assay: self-cleavage, relative activity (ratio to wild type); higher = more cleavage; co-transcriptional
Outline: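 The 48 positions downstream of the cleavage site in a DNA template for a 54-nucleotide Oryza sativa twister ribozyme carried 97 % wild-type base and 1 % of each other base. After in vitro transcription (2 h, 37 °C) with co-transcriptional self-cleavage, the RNA was reverse-transcribed with a template-switching oligonucleotide, PCR-amplified and deep-sequenced. Relative activity is the fraction cleaved, judged by reads with or without upstream sequence and normalised to wild type.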

| Variant | self-cleavage |
| --- | --- |
| CCGCCUAACACUGCCAAUGCCGGUCCCAGGCCCGGAUAAAUGUGGAGGGGGCGG [A29G A41U] | 0.46 |
| CCGCCUAACACUGCCAAUGCCGGUCCCAGGCCCGGAUAAAGGUGGAGGGGGCGG [A29G A41G] | 0.12 |
| CCGCCUAACACUGCCAAUGCCGGUCCCAGGCCCGGAUAAACGUGGAGGGGGCGG [A29G A41C] | 0.21 |
| CCGCCUAACACUGCCAAUGCCGGUCCCACGCCCGGAUAAAAGUGGAGGGGGCUG [A29C G53U] | 0.03 |
| CCGCCUAACACUGCCAAUGCCGGUCCCACGCCCGGAUAAAAGUGGAGGGGGCCG [A29C G53C] | 0.02 |
| CCGCCUAACACUGCCAAUGCCGGUCCCACGCCCGGAUAAAAGUGGAGGGGGCAG [A29C G53A] | 0.03 |
| CCGCCUAACACUGCCAAUGCCGGUCCCACGCCCGGAUAAAAGUGGAGGGGGCGC [A29C G54C] | 0.04 |
| CCGCCUAACACUGCCAAUGCCGGUCCCACGCCCGGAUAAAAGUGGAGGGGGCGU [A29C G54U] | 0.08 |
| CCGCCUAACACUGCCAAUGCCGGUCCCACGCCCGGAUAAAAGUGGAGGGGGCGA [A29C G54A] | 0.03 |
| CCGCCUAACACUGCCAAUGCCGGUCCCACGCCCGGAUAAAAGUGGAGGGGACGG [A29C G51A] | 0.03 |
| CCGCCUAACACUGCCAAUGCCGGUCCCACGCCCGGAUAAAAGUGGAGGGGUCGG [A29C G51U] | 0.03 |
| CCGCCUAACACUGCCAAUGCCGGUCCCACGCCCGGAUAAAAGUGGAGGGGCCGG [A29C G51C] | 0.02 |
| CCGCCUAACACUGCCAAUGCCGGACCCACGCCCGGAUAAAAGUGGAGGGGGCGG [A29C U24A] | 0.04 |
| CCGCCUAACACUGCCAAUGCCGGGCCCACGCCCGGAUAAAAGUGGAGGGGGCGG [A29C U24G] | 0.02 |
| CCGCCUAACACUGCCAAUGCCGGCCCCACGCCCGGAUAAAAGUGGAGGGGGCGG [A29C U24C] | 0.09 |
| CCGCCUAACACUGCCAAUGCCGGUCCCAGGCCCGGAUAAAAGUGGAGGGGGCGG [A29G] | 0.4 |
| CCGCCUAACACUGCCAAUACCGGUCCCAGGCCCGGAUAAAAGUGGAGGGGGCGG [A29G G19A] | 0.08 |
| CCGCCUAACACUGCUAAUGCCGGUCCCAGGCCCGGAUAAAAGUGGAGGGGGCGG [A29G C15U] | 0.05 |
| CCGCCUAACACUGCGAAUGCCGGUCCCAGGCCCGGAUAAAAGUGGAGGGGGCGG [A29G C15G] | 0.08 |
| CCGCCUAACACUGCAAAUGCCGGUCCCAGGCCCGGAUAAAAGUGGAGGGGGCGG [A29G C15A] | 0.06 |
| CCGCCUAACACUGCCAAUGCCGGUCCCAGGCCCGGAUAAAAGUGGAGGGGGUGG [A29G C52U] | 0.34 |
| CCGCCUAACACUGCCAAUGCCGGUCCCAGGCCCGGAUAAAAGUGGAGGGGGAGG [A29G C52A] | 0.16 |
| CCGCCUAACACUGCCAAUGCCGGUCCCAGGCCCGGAUAAAAGUGGAGGGGGGGG [A29G C52G] | 0.22 |
| CCGCCUAACACUGCCAAUGCCGGUGCCAGGCCCGGAUAAAAGUGGAGGGGGCGG [A29G C25G] | 0.04 |
| CCGCCUAACACUGCCAAUGCCGGUUCCAGGCCCGGAUAAAAGUGGAGGGGGCGG [A29G C25U] | 0.08 |

| Variant | self-cleavage |
| --- | --- |
| CCGCCUAACACUGCCAAUGCCGGUACCAGGCCCGGAUAAAAGUGGAGGGGGCGG [A29G C25A] | 0.04 |
| CCGCCUAACACUGCCAAUGCCGGUCCCACGCCCGGAUAAAAGUGGAGGUGGCGG [A29C G49U] | 0.02 |
| CCGCCUAACACUGCCAAUGCCGGUCCCACGCCCGGAUAAAAGUGGAGGCGGCGG [A29C G49C] | 0.01 |
| CCGCCUAACACUGCCAAUGCCGGUCCCAGGACCGGAUAAAAGUGGAGGGGGCGG [A29G C31A] | 0.02 |
| CCGCCUAACACUGCCAAUGCCGGUCCCAGGGCCGGAUAAAAGUGGAGGGGGCGG [A29G C31G] | 0.05 |
| CCGCCUAACACUGCCAAUGCCGGUCCCAGGUCCGGAUAAAAGUGGAGGGGGCGG [A29G C31U] | 0.12 |
| CCGCCUAAAACUGCCAAUGCCGGUCCCAGGCCCGGAUAAAAGUGGAGGGGGCGG [A29G C9A] | 0.05 |
| CCGCCUAAUACUGCCAAUGCCGGUCCCAGGCCCGGAUAAAAGUGGAGGGGGCGG [A29G C9U] | 0.06 |
| CCGCCUAAGACUGCCAAUGCCGGUCCCAGGCCCGGAUAAAAGUGGAGGGGGCGG [A29G C9G] | 0.09 |
| CCGCCUCACACUGCCAAUGCCGGUCCCAGGCCCGGAUAAAAGUGGAGGGGGCGG [A29G A7C] | 0.03 |
| CCGCCUGACACUGCCAAUGCCGGUCCCAGGCCCGGAUAAAAGUGGAGGGGGCGG [A29G A7G] | 0.11 |
| CCGCCUUACACUGCCAAUGCCGGUCCCAGGCCCGGAUAAAAGUGGAGGGGGCGG [A29G A7U] | 0.14 |
| CCGCCUAACACUGCCAAUGCCGGUCCCAGGCCCGGAUACAAGUGGAGGGGGCGG [A29G A39C] | 0.06 |
| CCGCCUAACACUGCCAAUGCCGGUCCCAGGCCCGGAUAUAAGUGGAGGGGGCGG [A29G A39U] | 0.11 |
| CCGCCUAACACUGCCAAUGCCGGUCCCAGGCCCGGAUAGAAGUGGAGGGGGCGG [A29G A39G] | 0.09 |
| CCGCCUAACACUCCCAAUGCCGGUCCCAGGCCCGGAUAAAAGUGGAGGGGGCGG [A29G G13C] | 0.01 |
| CCGCCUAACACUUCCAAUGCCGGUCCCAGGCCCGGAUAAAAGUGGAGGGGGCGG [A29G G13U] | 0.03 |
| CCGCCUAACACUACCAAUGCCGGUCCCAGGCCCGGAUAAAAGUGGAGGGGGCGG [A29G G13A] | 0.04 |
| CCGCCUAACACUGCCAAUGCCGGUCCCAGGCCCGGCUAAAAGUGGAGGGGGCGG [A29G A36C] | 0.07 |
| CCGCCUAACACUGCCAAUGCCGGUCCCAGGCCCGGUUAAAAGUGGAGGGGGCGG [A29G A36U] | 0.32 |
| CCGCCUAACACUGCCAAUGCCGGUCCCAGGCCCGGGUAAAAGUGGAGGGGGCGG [A29G A36G] | 0.47 |
| CCGCCUAACACUGCCAAGGCCGGUCCCACGCCCGGAUAAAAGUGGAGGGGGCGG [A29C U18G] | 0.06 |
| CCGCCUAACACUGCCAAAGCCGGUCCCACGCCCGGAUAAAAGUGGAGGGGGCGG [A29C U18A] | 0.04 |
| CCGCCUAACACUGCCAACGCCGGUCCCACGCCCGGAUAAAAGUGGAGGGGGCGG [A29C U18C] | 0.04 |
